Assay results published in ChEMBL document CHEMBL1122071, “Avermectin acyl derivatives with anthelmintic activity” (1982).

Legend:
Format in all cases: functional
Cooperia oncophora = assay: Anthelmintic efficacy against adult Cooperia oncopphora (C.o) in sheep at dose of 0.25 mg/kg administered orally; settings: route oral
How it was run: (§1)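 Lambs experimentally infected with mixed gastrointestinal nematodes (H. contortus, O. circumcincta, T. axei, T. colubriformis, C. oncophora, Oe. columbianum) were dosed orally, 1–3 sheep per dose. An untreated infected group of 6 was included, with worm burdens given as the geometric mean number of worms per lamb. Efficacy was scored against adult and, where listed, EL4 stages.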

[1] = test system: Trichostrongylus colubriformis; assay: Minimal dose necessary to eliminate > 83% of Trichostrongylus colubriformis infection in gerbils
[2] = test system: Teladorsagia circumcincta; assay: Anthelmintic efficacy against adult Ostertagia circumcincta (O. c) in sheep at dose of 0.25 mg/kg administered orally; settings: route oral; how it was run: as §1
Trichostrongylus axei = assay: Anthelmintic efficacy against Trichostrongylus axei (T.a) in sheep at dose of 0.25 mg/kg administered orally; settings: route oral; how it was run: as §1
[3] = test system: Trichostrongylus colubriformis; assay: Anthelmintic efficacy against Trichostrongylus colubriformis (T.c) in sheep at dose of 0.25 mg/kg administered orally; settings: route oral; how it was run: as §1
[4] = test system: Oesophagostomum columbianum; assay: Anthelmintic efficacy against Oseophagostomum columbianum (Oe. c) in sheep at dose of 0.25 mg/kg administered orally; settings: route oral; how it was run: as §1
Haemonchus contortus = assay: Anthelmintic efficacy against adult Haemonchus contortus (H.c) in sheep at dose of 0.25 mg/kg administered orally; settings: route oral; how it was run: as §1

Structure (SMILES)	Dose [1] [mg/kg]	also measured
CC[C@H](C)[C@H]1O[C@]2(CC(O)[C@@H]1C)C[C@@H]1C[C@@H](C/C=C(\C)[C@@H](OC3CC(OC)C(OC4CC(OC)C(OC(C)=O)C(C)O4)C(C)O3)[C@@H](C)/C=C/C=C3\CO[C@@H]4[C@H](OC)C(C)=C[C@@H](C(=O)O1)[C@]34O)O2 (stereo partly drawn)	0.06	Efficacy (Cooperia oncophora): >90%; Efficacy [2]: >90%; Efficacy (Trichostrongylus axei): >90%; Efficacy [3]: >90%; Efficacy [4]: >90%; Efficacy (Haemonchus contortus): >90%
CC[C@H](C)[C@H]1O[C@]2(C=C[C@@H]1C)C[C@@H]1C[C@@H](C/C=C(\C)[C@@H](O[C@H]3C[C@@H](OC)[C@@H](O[C@H]4C[C@@H](OC)[C@@H](O)[C@H](C)O4)[C@H](C)O3)[C@@H](C)/C=C/C=C3\CO[C@@H]4[C@H](O[Si](C)(C)C(C)(C)C)C(C)=C[C@@H](C(=O)O1)[C@]34O)O2	>2.5	
CC[C@H](C)[C@H]1O[C@]2(C=C[C@@H]1C)C[C@@H]1C[C@@H](C/C=C(\C)[C@@H](O[C@H]3C[C@@H](OC)[C@@H](O[C@H]4C[C@@H](OC)[C@@H](O[Si](C)(C)C(C)(C)C)[C@H](C)O4)[C@H](C)O3)[C@@H](C)/C=C/C=C3\CO[C@@H]4[C@H](O[Si](C)(C)C(C)(C)C)C(C)=C[C@@H](C(=O)O1)[C@]34O)O2	>2.5	
CC[C@H](C)[C@H]1O[C@]2(C=C[C@@H]1C)C[C@@H]1C[C@@H](C/C=C(\C)[C@@H](O[C@H]3C[C@@H](OC)[C@@H](O[C@H]4C[C@@H](OC)[C@@H](O)[C@H](C)O4)[C@H](C)O3)[C@@H](C)/C=C/C=C3\CO[C@@H]4[C@H](OC(C)=O)C(C)=C[C@@H](C(=O)O1)[C@]34O)O2	0.125	
CC[C@H](C)[C@H]1O[C@]2(C=C[C@@H]1C)C[C@@H]1C[C@@H](C/C=C(\C)[C@@H](O[C@H]3C[C@@H](OC)[C@@H](O[C@H]4C[C@@H](OC)[C@@H](OC(=O)C(C)(C)C)[C@H](C)O4)[C@H](C)O3)[C@@H](C)/C=C/C=C3\CO[C@@H]4[C@H](O)C(C)=C[C@@H](C(=O)O1)[C@]34O)O2	0.5	
CC[C@H](C)[C@H]1O[C@]2(C=C[C@@H]1C)C[C@@H]1C[C@@H](C/C=C(\C)[C@@H](O[C@H]3C[C@@H](OC)[C@@H](O[C@H]4C[C@@H](OC)[C@@H](OC(=O)CNC(C)=O)[C@H](C)O4)[C@H](C)O3)[C@@H](C)/C=C/C=C3\CO[C@@H]4[C@H](O)C(C)=C[C@@H](C(=O)O1)[C@]34O)O2	0.025	
CCC(C)[C@H]1O[C@]2(CC(OC(C)=O)[C@@H]1C)C[C@@H]1C[C@@H](C/C=C(\C)[C@@H](OC3CC(OC)C(OC4CC(OC)C(OC(C)=O)C(C)O4)C(C)O3)[C@@H](C)/C=C/C=C3\COc4cc(C)cc(c43)C(=O)O1)O2 (stereo partly drawn)	>2.5	
